Assay results from ChEMBL document CHEMBL1144800, “Synthesis and antimicrobial properties of monensin A esters” (2008).
In brackets after ≈: the same amount, converted by molar mass. Activity calls are given as the source filed them. The calls are words filed in the database; no cut-off is given here.

Assays:
Micrococcus luteus [1] = assay: Antibacterial activity against Micrococcus luteus ATCC 9341 at 400 ug/disc after 18 hrs by disc diffusion assay; type: functional; conditions: ATCC 9341, 18 h, read-out: IZ
Method in brief: (§1)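 Disc diffusion on Mueller–Hinton II agar per CLSI guidelines. Compound in ethanol applied to 9 mm filter paper discs at 400 µg per disc, then dried and placed on the agar surface. Growth inhibition zone diameter read after 18 h at 35 °C.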

Candida albicans [2] = assay: Antifungal activity against Candida albicans ATCC 90028 at 400 ug/disc after 24 hrs by disc diffusion assay; type: functional; conditions: ATCC 90028, 24 h, read-out: IZ
Method in brief: (§2)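 Disc diffusion on RPMI agar with 2% glucose per CLSI guidelines. Discs 9 mm filter paper, loaded from ethanol solution with 400 µg compound, dried before placing on the agar. Inhibition zone diameter read after incubation at 35 °C. Fluconazole control at 25 µg per disc.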

[3] = test system: Bordetella bronchiseptica; assay: Antibacterial activity against Bordetella bronchiseptica ATCC 4617 at 400 ug/disc after 18 hrs by disc diffusion assay; type: functional, organism-based; method in brief: as §1
Staphylococcus aureus [4] = assay: Antibacterial activity against Staphylococcus aureus ATCC 25923 after 18 hrs by serial agar dilution method; type: functional; conditions: ATCC 25923, 18 h
Method in brief: (§3)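 MIC by twofold serial agar dilution in Mueller–Hinton II agar per CLSI, run only for compounds that gave an inhibition zone in disc assay. Compounds dissolved in DMSO, tested at 3.125–400 µg/ml in agar. Final inoculum 10^4 CFU/ml. […] DMSO control included.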

Enterococcus hirae [5] = assay: Antibacterial activity against Enterococcus hirae ATCC 10541 at 400 ug/disc after 18 hrs by disc diffusion assay; type: functional; conditions: ATCC 10541, 18 h, read-out: IZ; method in brief: as §1
[6] = test system: Staphylococcus epidermidis; assay: Antibacterial activity against Staphylococcus epidermidis ATCC 12228 at 400 ug/disc after 18 hrs by disc diffusion assay; type: functional; conditions: ATCC 12228, 18 h, read-out: IZ; method in brief: as §1
Staphylococcus aureus [7] = assay: Antibacterial activity against Staphylococcus aureus ATCC 29213 at 400 ug/disc after 18 hrs by disc diffusion assay; type: functional; conditions: ATCC 29213, 18 h, read-out: IZ; method in brief: as §1
Bacillus subtilis [8] = assay: Antibacterial activity against Bacillus subtilis ATCC 6633 after 18 hrs by serial agar dilution method; type: functional; conditions: ATCC 6633, 18 h; method in brief: as §3
Escherichia coli [9] = assay: Antibacterial activity against Escherichia coli NCTC 8196 at 400 ug/disc after 18 hrs by disc diffusion assay; type: functional, organism-based; method in brief: as §1
Micrococcus luteus [10] = assay: Antibacterial activity against Micrococcus luteus ATCC 10240 after 18 hrs by serial agar dilution method; type: functional; conditions: ATCC 10240, 18 h; method in brief: as §3
Staphylococcus aureus [11] = assay: Antibacterial activity against Staphylococcus aureus NCTC 4163 at 400 ug/disc after 18 hrs by disc diffusion assay; type: functional; conditions: NCTC 4163, 18 h, read-out: IZ; method in brief: as §1
Candida albicans [12] = assay: Antifungal activity against Candida albicans ATCC 10231 at 400 ug/disc after 24 hrs by disc diffusion assay; type: functional; conditions: ATCC 10231, 24 h, read-out: IZ; method in brief: as §2
Bacillus cereus [13] = assay: Antibacterial activity against Bacillus cereus ATCC 11778 after 18 hrs by serial agar dilution method; type: functional; conditions: ATCC 11778, 18 h; method in brief: as §3
Staphylococcus aureus [14] = assay: Antibacterial activity against Staphylococcus aureus ATCC 6538 after 18 hrs by serial agar dilution method; type: functional; conditions: ATCC 6538, 18 h; method in brief: as §3
Candida albicans [15] = assay: Antifungal activity against Candida albicans ATCC 90028 after 24 hrs by serial agar dilution method; type: functional; conditions: ATCC 90028, 24 h
Method in brief: (§4)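 Yeast MIC by twofold serial agar dilution on RPMI agar with 2% glucose (CLSI), run only for compounds that gave an inhibition zone in disc assay. Compounds in DMSO, 3.125–400 µg/ml in agar. Final inoculum 10^4 CFU/ml. […] Fluconazole and DMSO controls included.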

Bacillus cereus [16] = assay: Antibacterial activity against Bacillus cereus ATCC 11778 at 400 ug/disc after 18 hrs by disc diffusion assay; type: functional; conditions: ATCC 11778, 18 h, read-out: IZ; method in brief: as §1
Candida parapsilosis [17] = assay: Antifungal activity against Candida parapsilosis ATCC 22019 after 24 hrs by serial agar dilution method; type: functional; conditions: Lodderomyces parapsilosis, ATCC 22019, 24 h
Method in brief: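 Twofold serial agar dilution per CLSI on RPMI agar with 2% glucose. Agents were dissolved in DMSO and tested at 3.125–400 µg/ml in the solid medium, with a DMSO control. Final inoculum was 10^4 CFU/mL.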

Enterococcus hirae [18] = assay: Antibacterial activity against Enterococcus hirae ATCC 10541 after 18 hrs by serial agar dilution method; type: functional; conditions: ATCC 10541, 18 h
Method in brief: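 Twofold serial agar dilution MIC in Mueller–Hinton II agar (CLSI), run only for compounds that gave an inhibition zone in disc assay. DMSO solutions tested at 3.125–400 µg/ml in agar. Final inoculum 10^5 CFU/ml. Read after 18 h at 35 °C. DMSO control included.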

Micrococcus luteus [19] = assay: Antibacterial activity against Micrococcus luteus ATCC 10240 at 400 ug/disc after 18 hrs by disc diffusion assay; type: functional; conditions: ATCC 10240, 18 h, read-out: IZ; method in brief: as §1
Proteus vulgaris = assay: Antibacterial activity against Proteus vulgaris NCTC 4635 at 400 ug/disc after 18 hrs by disc diffusion assay; type: functional, organism-based; method in brief: as §1
Pseudomonas aeruginosa [20] = assay: Antibacterial activity against Pseudomonas aeruginosa NCTC 6749 at 400 ug/disc after 18 hrs by disc diffusion assay; type: functional, organism-based; method in brief: as §1
Bacillus subtilis [21] = assay: Antibacterial activity against Bacillus subtilis ATCC 6633 at 400 ug/disc after 18 hrs by disc diffusion assay; type: functional; conditions: ATCC 6633, 18 h, read-out: IZ; method in brief: as §1
Candida albicans [22] = assay: Antifungal activity against Candida albicans ATCC 10231 after 24 hrs by serial agar dilution method; type: functional; conditions: ATCC 10231, 24 h; method in brief: as §4
Candida parapsilosis [23] = assay: Antifungal activity against Candida parapsilosis ATCC 22019 at 400 ug/disc after 24 hrs by disc diffusion assay; type: functional; conditions: Lodderomyces parapsilosis, ATCC 22019, 24 h; read-out: IZ; method in brief: as §2
Staphylococcus aureus [24] = assay: Antibacterial activity against Staphylococcus aureus ATCC 6538 at 400 ug/disc after 18 hrs by disc diffusion assay; type: functional; conditions: ATCC 6538, 18 h, read-out: IZ; method in brief: as §1
Pseudomonas aeruginosa [25] = assay: Antibacterial activity against Pseudomonas aeruginosa ATCC 15442 at 400 ug/disc after 18 hrs by disc diffusion assay; type: functional, organism-based; method in brief: as §1
[26] = test system: Staphylococcus epidermidis; assay: Antibacterial activity against Staphylococcus epidermidis ATCC 12228 after 18 hrs by serial agar dilution method; type: functional; conditions: ATCC 12228, 18 h; method in brief: as §3
Micrococcus luteus [27] = assay: Antibacterial activity against Micrococcus luteus ATCC 9341 after 18 hrs by serial agar dilution method; type: functional; conditions: ATCC 9341, 18 h; method in brief: as §3
Staphylococcus aureus [28] = assay: Antibacterial activity against Staphylococcus aureus ATCC 29213 after 18 hrs by serial agar dilution method; type: functional; conditions: ATCC 29213, 18 h; method in brief: as §3
Escherichia coli [29] = assay: Antibacterial activity against Escherichia coli ATCC 10538 at 400 ug/disc after 18 hrs by disc diffusion assay; type: functional, organism-based; method in brief: as §1
Pseudomonas aeruginosa [30] = assay: Antibacterial activity against Pseudomonas aeruginosa ATCC 27853 at 400 ug/disc after 18 hrs by disc diffusion assay; type: functional, organism-based; method in brief: as §1
Staphylococcus aureus [31] = assay: Antibacterial activity against Staphylococcus aureus NCTC 4163 after 18 hrs by serial agar dilution method; type: functional; conditions: NCTC 4163, 18 h; method in brief: as §3
Staphylococcus aureus [32] = assay: Antibacterial activity against Staphylococcus aureus ATCC 25923 at 400 ug/disc after 18 hrs by disc diffusion assay; type: functional; conditions: ATCC 25923, 18 h, read-out: IZ; method in brief: as §1
Escherichia coli [33] = assay: Antibacterial activity against Escherichia coli ATCC 25922 at 400 ug/disc after 18 hrs by disc diffusion assay; type: functional, organism-based; method in brief: as §1
Candida albicans [34] = assay: Antifungal activity against Candida albicans ATCC 90028 at 25 ug/disc after 24 hrs by disc diffusion assay; type: functional; conditions: ATCC 90028, 24 h, read-out: IZ
Method in brief: (§5)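 Disc diffusion per CLSI on RPMI agar with 2% glucose. Sterile 9 mm filter-paper discs were loaded at 25 µg per disc, dried, and placed on the agar surface. Plates were incubated at 35 °C, and the diameter of the growth-inhibition zone was read.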

Candida parapsilosis [35] = assay: Antifungal activity against Candida parapsilosis ATCC 22019 at 25 ug/disc after 24 hrs by disc diffusion assay; type: functional; conditions: Lodderomyces parapsilosis, ATCC 22019, 24 h; read-out: IZ; method in brief: as §5
Candida albicans [36] = assay: Antifungal activity against Candida albicans ATCC 10231 at 25 ug/disc after 24 hrs by disc diffusion assay; type: functional; conditions: ATCC 10231, 24 h, read-out: IZ; method in brief: as §5

CC[C@@]1([C@@H]2O[C@@H]([C@H]3O[C@@](O)(CO)[C@H](C)C[C@@H]3C)C[C@@H]2C)CC[C@H]([C@]2(C)CC[C@]3(C[C@H](O)[C@@H](C)[C@@H]([C@@H](C)[C@@H](OC)[C@H](C)C(=O)OCCN4CCOCC4)O3)O2)O1
zone of inhibition at 400 µg/disc (Micrococcus luteus [1]): 22 mm | zone of inhibition at 400 µg/disc (Candida albicans [2]): 17 mm | Activity [3]: inactive | MIC (Staphylococcus aureus [4]): 6.25 mg/L (≈ 7.97 µM) | zone of inhibition at 400 µg/disc (Enterococcus hirae [5]): 13 mm | zone of inhibition at 400 µg/disc [6]: 24 mm | zone of inhibition at 400 µg/disc (Staphylococcus aureus [7]): 25 mm | MIC (Bacillus subtilis [8]): 6.25 mg/L (≈ 7.97 µM) | Activity (Escherichia coli [9]): inactive | MIC (Micrococcus luteus [10]): 12.5 mg/L (≈ 15.9 µM) | zone of inhibition at 400 µg/disc (Staphylococcus aureus [11]): 23 mm | zone of inhibition at 400 µg/disc (Candida albicans [12]): 18 mm | MIC (Bacillus cereus [13]): 6.25 mg/L (≈ 7.97 µM) | MIC (Staphylococcus aureus [14]): 12.5 mg/L (≈ 15.9 µM) | MIC (Candida albicans [15]): 200 mg/L (≈ 255 µM) | zone of inhibition at 400 µg/disc (Bacillus cereus [16]): 25 mm | MIC (Candida parapsilosis [17]): 400 mg/L (≈ 510 µM) | MIC (Enterococcus hirae [18]): 50 mg/L (≈ 63.8 µM) | zone of inhibition at 400 µg/disc (Micrococcus luteus [19]): 18 mm | Activity (Proteus vulgaris): inactive | Activity (Pseudomonas aeruginosa [20]): inactive | zone of inhibition at 400 µg/disc (Bacillus subtilis [21]): 27 mm | MIC (Candida albicans [22]): 200 mg/L (≈ 255 µM) | zone of inhibition at 400 µg/disc (Candida parapsilosis [23]): 14 mm | zone of inhibition at 400 µg/disc (Staphylococcus aureus [24]): 23 mm | Activity (Pseudomonas aeruginosa [25]): inactive | MIC [26]: 12.5 mg/L (≈ 15.9 µM) | MIC (Micrococcus luteus [27]): 25 mg/L (≈ 31.9 µM) | MIC (Staphylococcus aureus [28]): 6.25 mg/L (≈ 7.97 µM) | Activity (Escherichia coli [29]): inactive | Activity (Pseudomonas aeruginosa [30]): inactive | MIC (Staphylococcus aureus [31]): 12.5 mg/L (≈ 15.9 µM) | zone of inhibition at 400 µg/disc (Staphylococcus aureus [32]): 20 mm | Activity (Escherichia coli [33]): inactive

OC(Cn1cncn1)(Cn1cncn1)c1ccc(F)cc1F [FLUCONAZOLE]
zone of inhibition at 25 µg/disc (Candida albicans [34]): 32 mm | zone of inhibition at 25 µg/disc (Candida parapsilosis [35]): 22 mm | MIC (Candida parapsilosis [17]): 2 mg/L (≈ 6.53 µM) | zone of inhibition at 25 µg/disc (Candida albicans [36]): 22 mm
